In data set [1] the test system is Plasmodium falciparum. The experiment in a line: Antiplasmodial activity against D-sorbitol synchronized ring stage of chloroquine-resistant Plasmodium falciparum W2 assessed as parasite growth inhibition measured after 48 hrs by YOYO-1 dye based FACSort flow cytometry analysis. The class given is functional, organism-based. Conditions: W2, 48 h. (In general: Flow cytometry measures light scatter and fluorescence of single cells or particles in a stream.)

Data set [2] can be described thus: Selectivity index, ratio of IC50 for African green monkey Vero cells to IC50 for D-sorbitol synchronized ring stage of chloroquine-resistant Plasmodium falciparum W2. Conditions: read-out: Ratio IC50. Type of data set: toxicity.
The next data set deals with Vero. Nature of the data set: Cytotoxicity against African green monkey Vero cells measured after 24 hrs by resazurin dye based fluorescence assay. The class given is cell-based. To be noted: Chlorocebus sabaeus. For orientation: Resazurin is reduced to fluorescent resorufin, in cell work by metabolically active cells.
For data set [3], the system named is Plasmodium falciparum. The experiment in a line: Antiplasmodial activity against sorbitol synchronized CQ-resistant Plasmodium falciparum W2 assessed as parasite growth inhibition after 48 hrs by SYBR Green I-based fluorescence assay. Conditions: W2, 48 h.
Data set [4] concerns Heme. Nature of the data set: Binding affinity to monomeric heme assessed as heme-compound complex formation by measuring shifting and broadening of the peaks by 1H-NMR analysis.
Data set [5] deals with Heme. Nature of the data set: Binding affinity to monomeric heme assessed as heme-compound complex formation at 1:1 ratio in aqueous DMSO solution at 5 micromol by mass spectrometry analysis.
In data set [6] the test system is Heme. The experiment in a line: Binding affinity to monomeric heme assessed as decrease in band intensity in HEPES buffer in aqueous DMSO solution at pH 7.4 by UV-vis spectrophotometric titration analysis. A digest of the protocol: (§1)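 Monomeric hemin (12 μM) in 40% DMSO with 0.02 M HEPES, pH 7.4, was titrated with compound at 0–18 μM. The drop in the 401 nm monomeric-heme band was followed by UV-vis. Log K was obtained by nonlinear least-squares fitting of the titration curves. A DMSO solvent control was included.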

In data set [7] the test system is Plasmodium falciparum. Nature of the data set: Potency index, ratio of chloroquine IC50 to compound IC50 for antiplasmodial activity against D-sorbitol synchronized ring stage of chloroquine-resistant Plasmodium falciparum W2 assessed as parasite growth inhibition measured after 48 hrs by YOYO-1 dye based FACSort flow cytometry analysis. The class given is functional.

Data set [8] concerns Heme. Nature of the data set: Binding affinity to monomeric heme assessed as decrease in band intensity in MES buffer in aqueous DMSO solution at pH 5.6 by UV-vis spectrophotometric titration analysis. In a few lines: (§2)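 Monomeric hemin (12 μM) in aqueous DMSO with 0.02 M MES, pH 5.6, was titrated with compound at 0–16 μM. Loss of the 401 nm monomeric-heme absorbance was monitored by UV-vis. Binding constant (log K) came from nonlinear least-squares fitting of the titration curves, with a DMSO solvent control.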

In data set [9] the test system is Heme. The experiment in a line: Binding affinity to monomeric heme assessed as binding constant in MES buffer in aqueous DMSO solution at pH 5.6 by UV-vis spectrophotometric titration analysis. In a few lines:
as §2

For data set [10], the system named is Heme. Nature of the data set: Binding affinity to monomeric heme assessed as binding constant in HEPES buffer in aqueous DMSO solution at pH 7.4 by UV-vis spectrophotometric titration analysis. In a few lines:
as §1

28 compounds from ChEMBL document CHEMBL4334549, “Functionalized Naphthalimide-4-aminoquinoline Conjugates as Promising Antiplasmodials, with Mechanistic Insights” (ACS Med Chem Lett, 2020) can be followed below.

Calls of active or inactive are those of the source. The calls are words filed in the database; no cut-off is given here. Where only a bound is given, the exact number is not on record here.

The term IC50 denotes the concentration that gives 50% inhibition.

For `O=C1c2cccc3c(N4CCOCC4)ccc(c23)C(=O)N1CCCCNc1ccnc2cc(Cl)ccc12`, the IC50 stood at 0.237 µM in the data set with Plasmodium falciparum [1] and 12.5 µM in the data set with Vero. In addition, the selectivity ratio in data set [2] stood at 52.6.

As to `O=C1c2cccc3c(N4CCN(CCO)CC4)ccc(c23)C(=O)N1CCCCNc1ccnc2cc(Cl)ccc12`, the IC50 with Plasmodium falciparum [1] was 0.0201 µM; in the data set with Vero, 31.9 µM. For the same compound, the selectivity ratio in data set [2] was found to be 1580.

`O=C1c2cccc3c(N4CCCCC4)ccc(c23)C(=O)N1CCNc1ccnc2cc(Cl)ccc12`: the IC50 in the data set with Plasmodium falciparum [1] was 0.149 µM; with Vero, 126 µM. For the same compound, the selectivity ratio in data set [2] was found to be 851.

Take `O=C1c2cccc3c(Br)ccc(c23)C(=O)N1CCNc1ccnc2cc(Cl)ccc12`: the half-inhibitory concentration (IC50) in the data set with Plasmodium falciparum [1] was determined as 0.053 µM; with Vero it was 7.79 µM. For the same compound, the selectivity ratio in data set [2] came to 147.

For the compound `O=C1c2cccc3c(N4CCN(CCO)CC4)ccc(c23)C(=O)N1CCCCCCNc1ccnc2cc(Cl)ccc12`, the IC50 in the data set with Plasmodium falciparum [1] amounted to 0.12 µM; with Vero, 13.1 µM. For the same compound, the selectivity ratio in data set [2] came out at 109.

For `O=C1c2cccc3c(N4CCOCC4)ccc(c23)C(=O)N1CCCNc1ccnc2cc(Cl)ccc12`, the IC50 was 0.0669 µM with Plasmodium falciparum [1] and 69 µM with Vero. For the same compound, the selectivity ratio in data set [2] turned out to be 1030.

Take `O=C1c2cccc3c(N4CCN(CCO)CC4)ccc(c23)C(=O)N1CCNc1ccnc2cc(Cl)ccc12`: the half-maximal inhibitory concentration (IC50) with Plasmodium falciparum [1] stood at 0.0411 µM; with Vero, 45.2 µM. The selectivity ratio in data set [2] was determined as 1100.

As to `O=C1c2cccc3c(Br)ccc(c23)C(=O)N1CCCCCCCCNc1ccnc2cc(Cl)ccc12`, the results for the IC50 in the data set on Plasmodium falciparum [1] and in the data set with Vero were 0.562 µM and 177 µM, respectively. Further, the selectivity ratio in [2] came to 315.

Take `O=C1c2cccc3cccc(c23)C(=O)N1CCCNc1ccnc2cc(Cl)ccc12`: the IC50 in the data set with Plasmodium falciparum [1] was 0.147 µM; in the data set with Vero it was 3.14 µM. In addition, in data set [2], the selectivity ratio is 21.4.

`O=C1c2cccc3cccc(c23)C(=O)N1CCCCCCNc1ccnc2cc(Cl)ccc12`: the IC50 amounted to 0.39 µM in the data set with Plasmodium falciparum [1] and 218 µM with Vero. In [2], the selectivity ratio amounted to 560.

For the compound `O=C1c2cccc3cccc(c23)C(=O)N1CCCCNc1ccnc2cc(Cl)ccc12`, the values for the IC50 in the data set with Plasmodium falciparum [1] and in the data set with Vero were 0.0407 µM and 7.58 µM, respectively. In addition, in data set [2], the selectivity ratio was 186.

For the compound `O=C1c2cccc3c(N4CCOCC4)ccc(c23)C(=O)N1CCCCCCCCNc1ccnc2cc(Cl)ccc12`, the IC50 in the data set with Plasmodium falciparum [1] came to 3.97 µM; with Vero it was 175 µM. Further, the selectivity ratio in data set [2] is 44.1.

With `O=C1c2cccc3c(Br)ccc(c23)C(=O)N1CCCCCCNc1ccnc2cc(Cl)ccc12`, the IC50 in the data set with Plasmodium falciparum [1] was determined as 0.162 µM; with Vero, 186 µM. Besides, the selectivity ratio in data set [2] was found to be 1150.

Turning to `O=C1c2cccc3c(N4CCOCC4)ccc(c23)C(=O)N1CCNc1ccnc2cc(Cl)ccc12`, the IC50 in the data set with Plasmodium falciparum [1] worked out at 0.121 µM; with Vero, 26.8 µM. For the same compound, the selectivity ratio in [2] turned out to be 221.

Regarding `O=C1c2cccc3c(Br)ccc(c23)C(=O)N1CCCNc1ccnc2cc(Cl)ccc12`, the IC50 was found to be 0.0597 µM with Plasmodium falciparum [1] and 10.7 µM with Vero. Besides, in data set [2], the selectivity ratio was 179.

For the compound `O=C1c2cccc3cccc(c23)C(=O)N1CCCCCCCCNc1ccnc2cc(Cl)ccc12`, the IC50 with Plasmodium falciparum [1] worked out at 0.357 µM; in the data set with Vero, 206 µM. Moreover, the selectivity ratio in data set [2] was found to be 576.

Consider `O=C1c2cccc3c(N4CCCCC4)ccc(c23)C(=O)N1CCCCCCCCNc1ccnc2cc(Cl)ccc12`, for which the IC50 with Plasmodium falciparum [1] is 0.438 µM; in the data set on Vero, 176 µM. Further, the selectivity ratio in [2] came out at 401.

For `O=C1OC(=O)c2cccc3cccc1c23` [1,8-NAPHTHALIC ANHYDRIDE], the IC50 in the data set on Plasmodium falciparum [1] is over 10 µM; with Vero, 505 µM.

On to `CC(C)[C@@H](C(=O)N[C@H](Cc1ccccc1)[C@@H](O)CN1CCN(Cc2ccc(Br)cc2)CC1)N1C(=O)c2ccccc2C1=O`, for which the IC50 in the data set with Plasmodium falciparum [3] was found to be 3.01 µM.

Take `O=C1c2cccc3cccc(c23)C(=O)N1CCNc1ccnc2cc(Cl)ccc12`: the IC50 was 0.056 µM in the data set with Plasmodium falciparum [1] and 249 µM with Vero. For the same compound, the selectivity ratio in data set [2] was found to be 4440.

In the case of `O=C1c2cccc3c(N4CCCCC4)ccc(c23)C(=O)N1CCCCCCNc1ccnc2cc(Cl)ccc12`, the IC50 was found to be 0.13 µM in the data set with Plasmodium falciparum [1] and 185 µM in the data set with Vero. The selectivity ratio in data set [2] was determined as 1420.

Consider `O=C1c2cccc3c(N4CCN(CCO)CC4)ccc(c23)C(=O)N1CCCCCCCCNc1ccnc2cc(Cl)ccc12`, for which the IC50 stood at 0.215 µM in the data set with Plasmodium falciparum [1] and 171 µM with Vero. For the same compound, the selectivity ratio in data set [2] worked out at 797.

Take `O=C1c2cccc3c(N4CCOCC4)ccc(c23)C(=O)N1CCCCCCNc1ccnc2cc(Cl)ccc12`: the IC50 worked out at 0.0842 µM in the data set on Plasmodium falciparum [1] and 184 µM in the data set with Vero.

Turning to `O=C1c2cccc3c(N4CCCCC4)ccc(c23)C(=O)N1CCCNc1ccnc2cc(Cl)ccc12`, the IC50 with Plasmodium falciparum [1] came to 0.0512 µM; with Vero, 200 µM. Further, the selectivity ratio in data set [2] was 3910.

As to `O=C1c2cccc3c(N4CCN(CCO)CC4)ccc(c23)C(=O)N1CCCNc1ccnc2cc(Cl)ccc12`, the result with Heme [4], in the data set on Heme [5], with Heme [6] and in the data set with Heme [8] was Active. Moreover, the IC50 in the data set on Plasmodium falciparum [1] was 0.0154 µM; in the data set on Vero, 64.8 µM. Further, in [2], the selectivity ratio worked out at 4190. Also, the “Ratio IC50” value in the data set with Plasmodium falciparum [7] worked out at 15. Also, the log K with Heme [9] was determined as 6.06; in the data set with Heme [10] it was 6.33.

`O=C1OC(=O)c2ccc(Br)c3cccc1c23`: the IC50 with Plasmodium falciparum [1] was over 10 µM; in the data set on Vero it was 361 µM.

On to `O=C1c2cccc3c(N4CCCCC4)ccc(c23)C(=O)N1CCCCNc1ccnc2cc(Cl)ccc12`, for which the results for the IC50 in the data set on Plasmodium falciparum [1] and in the data set with Vero were 0.0961 µM and 33.8 µM, respectively. Besides, in [2], the selectivity ratio came to 352.

Regarding `O=C1c2cccc3c(Br)ccc(c23)C(=O)N1CCCCNc1ccnc2cc(Cl)ccc12`, the IC50 in the data set on Plasmodium falciparum [1] was 0.0533 µM; in the data set on Vero it was 13.9 µM. In addition, the selectivity ratio in data set [2] is 262.
